The values below come from ChEMBL document CHEMBL1144884, “Synthesis, activity, and molecular modeling studies of novel human aldose reductase inhibitors based on a marine natural product” (J Med Chem, 2003).

By IC50 is commonly meant the concentration needed to halve the response being measured. A word on the inhibition: it is how much of the control response was suppressed.

The structures appear in SMILES notation.

Assay [1] deals with T1, Aldo-keto reductase family 1 member B1 (Homo sapiens, UniProt P15121). Kind of assay: (§1) In vitro inhibitory activity against recombinant human aldose reductase (ALR2) was determined.
Assay [2] in a line: Inhibitory activity on sorbital accumulation in human retinal cells was determined. The format is functional, cell-based. The method in brief: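 ARPE-19 human retinal cells grown in MEM with 0.5% fetal calf serum plus 50 mM glucose. Compounds added in DMSO, then 16 h at 37 °C under 5% CO2. Cells lysed with 8% perchloric acid and neutralised with KOH. Sorbitol measured by colorimetric kit. IC50 taken as the concentration halving sorbitol accumulation; mean of three experiments.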

The target of assay [3] is T1, Aldo-keto reductase family 1 member B1. Description: In vitro inhibition of recombinant human aldose reductase (ALR2). The method in brief: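 Recombinant human ALR2 expressed in baculovirus-infected Sf9 cells, purified by dye-affinity chromatography. Assay at 37 °C: 100 mM sodium phosphate pH 6.2, 400 mM ammonium sulfate, 5 mU/mL enzyme, 0.1 mM NADPH. DMSO-dissolved compound preincubated 5 min, then 10 mM glyceraldehyde added; A340 decrease followed 6 min.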

Assay [4] has the same target. The description is as §1. The essentials: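 Recombinant hALR2 expressed in baculovirus-infected Sf9 cells, purified by affinity chromatography. Run at 37 °C in 100 mM sodium phosphate pH 6.2, 400 mM ammonium sulfate, 5 mU/mL enzyme, 0.1 mM NADPH. Compounds in DMSO preincubated 5 min. Started with 10 mM glyceraldehyde; A340 decrease read over 6 min.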
The source holds these as a separate data set.

`Nc1c(Oc2cc(Br)c(Br)c(Br)c2O)cc(Br)c(Br)c1Br`: the half-inhibitory concentration (IC50) stood at 8.9 µM in assay [1] and 6 µM in assay [2]. For the compound `COc1c(Nc2cc(Br)c(Br)c(Br)c2OC)cc(Br)c(Br)c1Br`, the inhibition in assay [3] turned out to be 0%. As to `Oc1ccc(Br)cc1Oc1cc(Br)ccc1O`, in assay [3], the inhibition was 32%. As to `Oc1c(Nc2cc(Br)c(Br)c(Br)c2O)cc(Br)c(Br)c1Br`, in assay [3], the inhibition was 18%. Take `COc1ccc2c(C(=S)N(C)CC(=O)O)cccc2c1C(F)(F)F` [TOLRESTAT]: half-maximal inhibition in assay [2] (IC50) was put at 0.02 µM. For the compound `O=C(O)COc1c(Br)cc(Br)cc1Oc1c(Br)c(Br)c(Br)c(Br)c1OCC(=O)O`, the IC50 in assay [1] amounted to 25 µM.

As to `Oc1c(Oc2cc(Cl)c(Cl)c(Cl)c2O)cc(Cl)c(Cl)c1Cl`, the figures for the half-inhibitory concentration (IC50) in assay [1] and in assay [2] were 3.2 µM and 0.24 µM, respectively.

On to `Oc1cc(Br)c(O)c(Oc2c(O)c(Br)c(Br)c(Br)c2Br)c1`, for which the inhibition in assay [3] is 38%. `Oc1cc(Br)c(Br)cc1Oc1cc(Br)c(Br)cc1O`: the inhibition in assay [3] was 46%.

On to `Oc1c(Br)cc(Br)cc1Oc1c(Br)cc(Br)c(Br)c1O`, for which the inhibition in assay [3] came to 25%. As for `COc1c(Br)c(Br)c(Br)c(Br)c1Oc1cc(O)cc(Br)c1O`, the inhibition in assay [3] was 0%. On the same count and under the same terms, the value for `CC(=O)Oc1c(Br)cc(Br)cc1Oc1c(Br)c(Br)c(Br)c(Br)c1OC(C)=O` was 0%; that for `Oc1cc(Br)c(Br)c(Br)c1Oc1cc(Br)cc(Br)c1O` was 0%. On to `COC(=O)COc1c(Br)cc(Br)cc1Oc1c(Br)c(Br)c(Br)c(Br)c1OCC(=O)OC`, for which the inhibition in assay [3] was 0%. Same read-out and setting: in the case of `COc1cc(Br)c(Br)cc1Oc1cc(Br)c(Br)cc1OC` it was 0%. On to `Oc1c(Br)cc(Br)cc1Oc1c(O)c(Br)c(Br)c(Br)c1Br`, for which the half-inhibitory concentration (IC50) in assay [2] came to 3 µM; in assay [4], 6.4 µM.

As to `COc1c(Br)cc(Br)cc1Oc1c(Br)c(Br)c(Br)c(Br)c1OC`, the inhibition in assay [3] is 0%. On to `Oc1c(Br)cc(Oc2cc(Br)c(Br)c(Br)c2O)c(O)c1Br`, for which the IC50 was 4.4 µM in assay [1] and 8 µM in assay [2].

`Oc1c(Oc2c(O)c(Br)c(Br)c(Br)c2Br)cc(Br)c(Br)c1Br`: the results for the concentration for half-maximal inhibition (IC50) in assay [1] and in assay [2] were 5.5 µM and 7 µM, respectively. Turning to `COc1cc(Br)c(Br)c(Br)c1Oc1cc(Br)cc(Br)c1OC`, the inhibition in assay [3] came out at 0%.

Regarding `Oc1c(Oc2cc(Br)c(Br)c(Br)c2O)cc(F)c(Br)c1Br`, the IC50 in assay [1] turned out to be 3.2 µM; in assay [2] it was 11 µM. Turning to `O=C1NC(=O)[C@@]2(CCOc3ccc(F)cc32)N1` [SORBINIL], in assay [2], the IC50 was 4 µM. As for `Oc1c(Oc2cc(Br)c(Br)c(Br)c2O)cc(Br)c(Br)c1Br`, the IC50 in assay [1] was found to be 5.7 µM; in assay [2], 1 µM.
